Experimental data as given in article PMC12489099 (Nature Communications, 2025).

Legend:
Type in all cases: biochemical
Wt-Tau441 = Wt-Tau441 (Homo sapiens, UniProt P10636); test: ThT fluorescence assay of Wt-Tau fibrillization
In short: (§1)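 Lyophilized full-length Tau441 (wild-type or ΔK280) was diluted to 40 µM stock in 25 mM NaPi, 25 mM NaCl, 2.5 mM EDTA, pH 6.8, and used at 10 µM final with 25 µM ThT. Aggregation was started with 0.0625 µM heparin. Water-dissolved test compound was added at 50, 10 or 1 µM. Fluorescence was followed over time. Curves were fitted to a Boltzmann sigmoid and scaled to maximal control fluorescence; Wt-Tau relative F was taken at 30 h.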

Tau441-ΔK280 = Tau441-ΔK280 (Homo sapiens, UniProt P10636, DEL597-597); test: ThT fluorescence assay of Tau-ΔK280 fibrillization; conditions: both 5/1 and 1/1 ratios
In short: as §1

Aβ1-42 = Aβ1-42 (Homo sapiens, UniProt P05067); test: ThT fluorescence assay of Aβ1-42 fibrillization; conditions: compound/Aβ1-42 ratio 1/1
Aβ1-42, sequence (P05067 672-713): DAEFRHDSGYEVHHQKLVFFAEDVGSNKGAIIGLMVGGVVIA

| decrease of F versus Wt-Tau control (Wt-Tau441; compound/Wt-Tau ratio 0.1/1) [%] | t1/2, change versus Wt-Tau control (Wt-Tau441; compound/Wt-Tau ratio 1/1, N.A. = no aggregation) | inhibition of the aggregation of Wt-Tau (in words) (Wt-Tau441; compound/Wt-Tau ratio 5/1, ThT) | inhibition of the aggregation of Tau-ΔK280 (in words) (Tau441-ΔK280) | F, change versus Aβ1-42 control (Aβ1-42) [%] | Structure (SMILES) |
| --- | --- | --- | --- | --- | --- |
| 50 | +55% | complete inhibition | complete inhibition | – | CN(C)c1ccc2nc3ccc(=[N+](C)C)cc-3sc2c1 [MB, methylthioninium chloride] |
| – | – | – | – | -78 | Oc1ccc(/C=C/c2cc(O)cc(O)c2)cc1 [Resveratrol] |
